Active and inactive are the calls of the source. No cut-off for these calls is given here.
Key:
mTORC2 (Homo sapiens) [1] = biological target: T1, mTORC2 (Homo sapiens) (UniProt P42345+Q6R327+Q9BVC4+Q9BPZ7); test: Inhibition of mTORC2 in human MDA-MB-231 cells assessed as reduction in Akt phosphorylation at Ser473 residue at 15 to 25 uM by Western blot analysis; format: cell-based; settings: dose 15-25 µM
How it was run: (§1)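 Cells seeded at 5 × 10^5 per 100 mm dish and allowed to attach overnight. Treated with compound or DMSO for 72 h (HGF 100 ng/mL added for MDA-MB-231). Lysed in RIPA buffer with protease inhibitors. 30 μg protein run on SDS-PAGE, transferred to PVDF, blocked in 5% BSA/TBST. Primary antibodies overnight at 4 °C, HRP secondary antibodies, chemiluminescent detection.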

[2] = biological target: Serine/threonine-protein kinase mTOR (Homo sapiens) (UniProt P42345); test: Inhibition of mTOR in human MDA-MB-231 cells assessed as reduction in p-S6K level at 15 to 25 uM by Western blot analysis; format: cell-based; settings: dose 15-25 µM; how it was run: as §1
MDA-MB-231 [3] = test: Antiproliferative activity against human MDA-MB-231 cells incubated for 72 hrs by MTT assay; format: functional, cell-based; settings: MDA-MB-231, 72 h
How it was run: (§2)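 Cells seeded at 5 × 10^3/well and allowed to attach overnight, then washed with PBS. Compound diluted from 10 mM DMSO stock into medium (100 ng/mL HGF added for c-Met-expressing cells), in triplicate, 72 h at 37 °C. MTT added for 4 h, formazan dissolved in DMSO, absorbance read at 570 nm. Cell numbers taken from a standard curve; IC50 calculated.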

MCF7 [4] = test: Induction of autophagy in human MCF7 cells assessed as increase in beclin-1 level by Western blotting analysis; format: functional, cell-based; settings: dose 15-25 µM; how it was run: as §1
[5] = biological target: Serine/threonine-protein kinase mTOR (Homo sapiens) (UniProt P42345); test: Inhibition of mTOR in human MDA-MB-231 cells assessed as reduction in phosphorylated 4E-BP1 level at 15 to 25 uM by Western blot analysis; format: cell-based; settings: dose 15-25 µM; how it was run: as §1
MCF7 [6] = test: Induction of autophagy in human MCF7 cells assessed as increase in LC3 level by Western blotting analysis; format: functional, cell-based; settings: dose 15-25 µM; how it was run: as §1
MDA-MB-231 [7] = test: Induction of autophagy in human MDA-MB-231 cells assessed as increase in LC3 level by Western blotting analysis; format: functional, cell-based; settings: dose 15-25 µM; how it was run: as §1
T47D = test: Antiproliferative activity against human T47D cells incubated for 72 hrs by MTT assay; format: functional, cell-based; how it was run: as §2
MDA-MB-231 [8] = test: Induction of autophagy in human MDA-MB-231 cells assessed as increase in beclin-1 level by Western blotting analysis; format: functional, cell-based; settings: dose 15-25 µM; how it was run: as §1
MDA-MB-468 = test: Antiproliferative activity against human MDA-MB-468 cells incubated for 72 hrs by MTT assay; format: functional, cell-based; settings: MDA-MB-468, 72 h; how it was run: as §2
MDA-MB-231 [9] = test: Antimigratory activity in human MDA-MB-231 cells assessed as inhibition of cell migration after 23 hrs by scratch wound healing assay; format: functional, cell-based
How it was run: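 Cells seeded at 1 × 10^5/well and grown to a confluent monolayer, then scratched with a 200 μL pipet tip. Held 5 h in serum-free medium, then given medium with HGF (100 ng/mL) plus compound or DMSO. Norstictic acid (15 μM) was the positive control. Wound width photographed at 0 h and followed up to 24 h; cells MeOH-fixed. Percent migration from wound thickness versus DMSO wells; IC50 calculated.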

mTORC2 (Homo sapiens) [10] = biological target: T1, mTORC2 (Homo sapiens); test: Inhibition of mTORC2 in human MCF7 cells assessed as reduction in Akt phosphorylation at Ser473 residue at 15 to 25 uM by Western blot analysis; format: cell-based; settings: dose 15-25 µM; how it was run: as §1
MCF7 [11] = test: Antiproliferative activity against human MCF7 cells incubated for 72 hrs by MTT assay; format: functional, cell-based; settings: MCF7, 72 h; how it was run: as §2
[12] = biological target: Serine/threonine-protein kinase mTOR (Homo sapiens) (UniProt P42345); test: Inhibition of mTOR in human […] cells assessed as reduction in p-S6K level at 15 to 25 uM by Western blot analysis; format: cell-based; settings: MCF7, dose 15-25 µM; how it was run: as §1
SK-BR-3 = test: Antiproliferative activity against human SK-BR-3 cells incubated for 72 hrs by MTT assay; format: functional, cell-based; settings: SK-BR-3, 72 h; how it was run: as §2
MDA-MB-231 [13] = test: Anti-invasive activity in human MDA-MB-231 cells after 24 hrs […]; format: functional, cell-based; settings: MDA-MB-231, 24 h
BT-474 = test: Antiproliferative activity against human BT-474 cells incubated for 72 hrs by MTT assay; format: functional, cell-based; settings: BT-474, 72 h; how it was run: as §2
[14] = biological target: Serine/threonine-protein kinase mTOR (Homo sapiens) (UniProt P42345); test: Inhibition of mTOR in human […] cells assessed as reduction in phosphorylated 4E-BP1 level at 15 to 25 uM by Western blot analysis; format: cell-based; settings: MCF7, dose 15-25 µM; how it was run: as §1

With CC(=O)C1=C(O)C=C2Oc3c(C(C)=O)c(O)c(C)c(O)c3[C@]2(C)C1=O [(-)-USNIC ACID] the inhibition (mTORC2 (Homo sapiens) [1]) was “Active”, the inhibition [2] was “Active” and the IC50 (MDA-MB-231 [3]) was 13.1 µM. For the same molecule, the Activity (MCF7 [4]) was “Dose-Dependent Effect”, the inhibition [5] was “Active” and the Activity (MCF7 [6]) was “Dose-Dependent Effect”. For the same molecule, the Activity (MDA-MB-231 [7]) was “Dose-Dependent Effect”, the IC50 (T47D) was 15.9 µM and the Activity (MDA-MB-231 [8]) was “Dose-Dependent Effect”. For the same molecule, the IC50 (MDA-MB-468) was 13.7 µM, the Activity (MDA-MB-231 [9]) was “Dose-Dependent Effect” and the IC50 (MDA-MB-231 [9]; MDA-MB-231, 23 h) was 13.7 µM. For the same molecule, the inhibition (mTORC2 (Homo sapiens) [10]) was “Active”, the IC50 (MCF7 [11]) was 11.2 µM and the inhibition [12] was “Active”. It also gave an IC50 (SK-BR-3) of 14.4 µM, an IC50 (MDA-MB-231 [13]) of 14.2 µM and an IC50 (BT-474) of 15.1 µM. For the same molecule, the inhibition [14] was “Active”.
